Most compounds without a hit are left out; they make up all but 3.2% or so of the library.
GASC-1 inh – inhibitors of GASC-1 histone demethylase, primary screen, biochemical, fluorescence, DELFIA europium; hit rate 0.069% among 330,000; Lysine-specific demethylase 4C (Homo sapiens), Q9H3R0; inhibition, % at 2.35 µM; GST-JMJD2C(1-420) H3K9me3 demethylation;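 active means more than half of a compound's replicate wells show inhibition beyond 50%, single wells judged on their own value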;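 further: signal counts dimethyl H3K9 product captured on neutravidin plate; 0% = median of DMSO wells and 100% = 0.3 times that DMSO median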
NR2E3 ag-1 – NR2E3 agonists in two-hybrid cells, primary screen, cell-based, luminescence, CHO-S, Gal4-NCOR/VP16-NR2E3; Photoreceptor-specific nuclear receptor (Homo sapiens), Q9Y5X4; luciferase; inhibition of corepressor binding, % at 3.98 µM; hit rate 0.35% among 360,000;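 active means inhibition above the mean of all tested compounds plus 3 SD, cut at about 70% in these data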;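 further: 0% = DMSO with NR2E3 transfected cells and 100% = cells lacking NR2E3 construct; higher means lower luciferase signal from less NR2E3 corepressor binding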
Target sequence (Q9Y5X4 whole entry, looked up, the tested form may be a part): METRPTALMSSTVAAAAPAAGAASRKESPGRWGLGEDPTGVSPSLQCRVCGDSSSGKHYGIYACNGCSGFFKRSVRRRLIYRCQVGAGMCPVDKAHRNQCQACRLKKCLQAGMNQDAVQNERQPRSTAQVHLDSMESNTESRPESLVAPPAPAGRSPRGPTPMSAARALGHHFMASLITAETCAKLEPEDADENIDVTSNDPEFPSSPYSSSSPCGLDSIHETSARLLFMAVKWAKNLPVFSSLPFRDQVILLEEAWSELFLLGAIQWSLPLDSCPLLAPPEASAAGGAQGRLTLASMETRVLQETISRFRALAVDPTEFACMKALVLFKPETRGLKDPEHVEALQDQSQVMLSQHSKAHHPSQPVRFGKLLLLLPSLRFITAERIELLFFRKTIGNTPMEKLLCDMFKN
DAX1 inh-1 – DAX1 (NR0B1) inhibitors, primary screen, cell-based, HEK293, Gal4-DAX1, luciferase luminescence. HEK293 Gal4-DAX1 luciferase reporter. Nuclear receptor subfamily 0 group B member 1 (Homo sapiens), P51843. AID 504766, 2011. hit rate 0.99% among 340,000. inhibition, % at 6.75 µM;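 active means inhibition above the mean over all tested compounds plus 3 SD, cut at about 4.2% in these data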;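 further: 0% = DAX1-transfected cells with DMSO and 100% = empty-vector control cells with DMSO; inhibition shows as a rise in luminescence from relieved DAX1 repression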
Target sequence (P51843 207-470 limits assumed): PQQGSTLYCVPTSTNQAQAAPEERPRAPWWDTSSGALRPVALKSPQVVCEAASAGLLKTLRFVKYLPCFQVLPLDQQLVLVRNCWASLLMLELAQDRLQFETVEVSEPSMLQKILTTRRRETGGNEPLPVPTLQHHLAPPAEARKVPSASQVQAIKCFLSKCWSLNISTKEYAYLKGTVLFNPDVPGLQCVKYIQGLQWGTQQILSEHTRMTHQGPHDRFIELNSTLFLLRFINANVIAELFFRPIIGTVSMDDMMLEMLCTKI
SMARCA2 act – SMARCA2 (BRM) function activators, primary screen, cell-based, luminescence, high throughput. MG213 cells, MMTV-luciferase reporter, dexamethasone, overnight. activation, % at 9.1 µM. hit rate 1% among 370,000. AID 652017, 2013; in the data active means activation above about 7.8%;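 further: 0% = vehicle wells and 100% = reference activator wells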
DAX1 inh-2 – DAX1 (NR0B1) inhibitors on StAR promoter, primary screen, cell-based, luminescence, SF-1 (NR5A1), full-length DAX-1 | HEK293T StAR-luciferase reporter, SF-1/DAX-1 repression relief | inhibition, % at 6.8 µM | hit rate 1.1% among 370,000 | AID 652010, 2013;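 active means inhibition above the mean over all tested compounds plus 3 SD, cut at about 3.6% in these data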;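 further: 0% = DAX-1 cells with DMSO and 100% = cells lacking DAX-1 with DMSO; higher inhibition means more luminescence from relief of DAX-1 repression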
NR2E3 ag-2 – inhibitors of NR2E3-RetCOR corepressor binding, primary screen, NR2E3 agonist project, biochemical, TR-FRET, GST-NR2E3, biotin-RetCOR. hit rate 0.12% among 320,000. Photoreceptor-specific nuclear receptor (Homo sapiens), Q9Y5X4. inhibition of corepressor binding, % at 4.78 µM. 1536-well;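 active means percent inhibition above the cutoff of mean plus 3 SD of all tested compounds, set per screening campaign, cut at about 20% in these data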;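 further: 0% = DMSO wells and 100% = biotin wells as full block of FRET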
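Material: NR2E3–RetCOR corepressor complex | Quantity: 1.35 nM GST-tagged NR2E3 final | Schedule: 5 h at 4 °C | Replication: Singlicate compound wells | Reagent: RetCOR corepressor, biotinylated, 7 nM | Controls: Biotin wells as high control, 0.6% DMSO wells as low control | Signal: TR-FRET, Eu(K)-anti-GST donor, streptavidin-D2 acceptor, ex 340, em 617/671 nm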
SMARCA2 act conf – SMARCA2 (BRM) function activators, confirmation, cell-based, luminescence, triplicate; shares compounds with SMARCA2 act; MG213 cells, MMTV-luciferase with dexamethasone, overnight; MG213 cells expressing E1A, Rb sequestered; DMSO wells 0%, reference activator 100%; activation, % at 9.1 µM; hit rate 30% among 3,500;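 active means activation above its plate's cutoff, the mean activation of tested wells plus 3 SD, cut at about 7.9% in these data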
GAL4-VP16 Luc – GAL4-VP16 luciferase reporter activation, counter-screen for SMARCA2 (BRM) activator project, cell-based, pG5luc, luminescence, high throughput; AID 686939, 2013; shares compounds with SMARCA2 act; HEK293 GAL4-VP16 pG5luc reporter; scaled: DMSO wells 0%, SAHA wells 100%; activation, % at 9.1 µM; hit rate 41% among 3,500;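 active means activation above the solvent-only control well mean plus 3 SD, averaged across control plates, cut at about 5.2% in these data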
Active calls of the source: *; ? = inconclusive; nt = not tested or not shown.

SMILES | GASC-1 inh | NR2E3 ag-1 | DAX1 inh-1 | SMARCA2 act | DAX1 inh-2 | NR2E3 ag-2 | SMARCA2 act conf | GAL4-VP16 Luc
COc1ccc(C(=O)NNc2ccccc2)cc1 | 8 | -5 | 0 | 10* | 0 | 0 | -1 | 0
Cc1cc(C)c2nc(/N=C(\N)NC(=O)c3ccccc3)nc(C)c2c1 | 20 | 4 | 2 | 5 | 1 | 2 | nt | nt
CCc1ccccc1NC(=O)C1CCCN1S(=O)(=O)c1ccc2c(c1)n(C)c(=O)c(=O)n2C (stereo not drawn) | 3 | 0 | 1 | 8.0* | 0 | -3 | -2 | 0
Cc1ccc(C(=O)N/C(=C/c2ccc(-c3ccc([N+](=O)[O-])cc3)o2)C(=O)NCCCN(C)C)cc1 | -13 | 10 | -1 | 9.5* | 0 | -1 | 12* | 0
Cc1ccc(-n2ncc3c(NCc4ccccn4)ncnc32)c(C)c1 | -1 | 14 | 1 | -4 | -1 | 0 | nt | nt
Cn1c(=O)c2cc(S(=O)(=O)NC(C(=O)Nc3cccnc3)c3ccccc3)ccc2n(C)c1=O (stereo not drawn) | nt | -22 | 0 | 10* | 0 | -4 | 0 | -2
CCOc1ncccc1C(=O)Nc1ccc(Cl)cc1 | 6 | -19 | -2 | 0 | 0 | 0 | nt | nt
CC(C)N1CCC(N2CCN(Cc3ccc(-c4ccccc4Cl)o3)CC2CCO)CC1 (stereo not drawn) | -1 | -13 | 0 | -1 | 0 | 4 | nt | nt
Cc1ccc(S(=O)(=O)NCc2ccccn2)c(C)c1C | -3 | 0 | 0 | -1 | 1 | 4 | nt | nt
FC(F)(F)c1cccc(-c2nc(-c3ccncc3)no2)c1 | 4 | -39 | 3 | 9.2* | 1 | nt | 6 | 4
CCCCNC(=O)C[C@H]1C(=O)N(Cc2ccc(OC)cc2)C2=CCCCC[C@@]21C(=O)OC | nt | nt | nt | 0 | 0 | nt | nt | nt
COCC(=O)Nc1c(C(=O)Nc2cccc(OC)c2)oc2ccccc12 | 8 | 11 | 1 | 10* | 0 | -2 | 12* | 6.2*
CN1C(=O)[C@@]2(C3=C(CCCC3=O)OC3=C2C(=O)OC2(CCCCC2)C3)c2ccccc21 | nt | nt | nt | -1 | 1 | nt | nt | nt
CCCCOCCCNC(=O)C[C@H]1C[C@@]2(C(=O)OC)C(=C[C@H](C3CCCC3)O[C@@H]2C)N(Cc2ccco2)C1=O | nt | nt | nt | -2 | 0 | nt | nt | nt
COc1ccc(C(=O)N/N=C(\C)Cn2cnc([N+](=O)[O-])n2)cc1 | 12 | -32 | 1 | 13* | 0 | 1 | 1 | 0
Cc1ccc2c(c1)N(CCCC(=O)NCc1ccc(F)cc1)C(=O)CO2 | nt | nt | nt | -4 | 0 | nt | nt | nt
COc1ccc2nc(N(CCN(C)C)C(=O)c3ccc4ncsc4c3)sc2c1 | nt | -100 | 0 | 10* | 3.9* | nt | 13* | 9.4*
c1ccc2c(NCCCN3CCOCC3)c3ccccc3nc2c1 | 11 | nt | nt | 15* | 0 | 6 | 28* | 1
CCCCc1nc2cc(C(=O)NCc3ccccn3)ccc2o1 | -6 | 6 | 1 | -3 | 0 | 6 | nt | nt
O=C(COc1ccc(Br)cc1Br)NNC(=O)c1cccs1 | -6 | 1 | 0 | 10* | 1 | 1 | 7 | 8.8*
O=C(CC1C(=O)CCCC1=O)c1ccccc1 | 1 | -22 | 1 | 8.6* | 0 | 2 | 8.1* | 2
Cc1ccc(O)c(NC(=O)c2cc(-c3cccs3)on2)c1 | -4 | -129 | 1 | 13* | 1 | 1 | 21* | 6.8*
COc1cccc(/C=C2\CC3(OC(=O)C4CCCCC4)CCCN2C3)c1 (stereo not drawn) | nt | nt | nt | -2 | 0 | nt | nt | nt
CCC(=O)Nc1ccc(C(=O)COC(=O)c2nc3nccc(C)n3n2)cc1 | -3 | -14 | 0 | -4 | -1 | 1 | nt | nt
COc1ccc(C)cc1NC(=O)c1ccccc1NS(=O)(=O)c1cccc2cccnc12 | -10 | -22 | 4 | 8.1* | 0 | 5 | -3 | -1
SMILES | GASC-1 inh | NR2E3 ag-1 | DAX1 inh-1 | SMARCA2 act | DAX1 inh-2 | NR2E3 ag-2 | SMARCA2 act conf | GAL4-VP16 Luc
Cc1ccc2oc(-c3ccc(C)c(NC(=O)Cc4cccs4)c3)nc2c1 | 8 | -49 | 1 | 3 | 0 | -1 | nt | nt
N#CCC[C@@H]1CC[C@]2(CCCN(C(=O)c3ccc4ccccc4n3)C2)O1 | nt | nt | nt | 0 | 0 | nt | nt | nt
N#C/C(=C/c1cc[nH]c1)C(N)=S | -5 | -20 | 2 | 8.6* | -1 | 0 | -4 | 1
Cc1ccc(-c2nc3ncccn3c2NC(=O)c2cccc(C)c2)cc1 | nt | nt | nt | -1 | 0 | nt | nt | nt
Fc1ccccc1-c1nc(NCCCN2CCOCC2)c2ccccc2n1 | -1 | 8 | -2 | -1 | 0 | -1 | nt | nt
Cc1ccc(OCc2nc3ccccc3[nH]2)cc1 | 1 | -89 | 0 | 14* | 4.2* | -2 | 10* | 8.2*
COc1ccc(NC(=O)c2sc(SC)nc2N)cc1 | ? | -105 | 1 | 11* | 1 | -1 | 7 | 4
CC(=O)Nc1ccc(C(=O)OCCc2ccccc2)cc1 | 8 | -96 | 2 | 8.8* | 0 | -2 | 6 | 1
O=C(Nc1nc2ccc(Cl)cc2s1)c1ccco1 | ? | -111 | 1 | -1 | 4 | -1 | nt | nt
N#CC(=C1NC(=O)c2ccccc21)c1nc2ccccc2n1CCO | nt | -51 | -1 | 20* | -3 | nt | -13 | 18*
CCc1csc(N2[C@H](CN(CCOC)S(=O)(=O)c3ccccc3[N+](=O)[O-])[C@H](c3ccccc3)[C@@H]2CO)n1 | nt | nt | nt | -1 | -1 | nt | nt | nt
CSc1ncccc1C(=O)OCC(=O)NC1CCCCC1 | -2 | 16 | 1 | -1 | -1 | 5 | nt | nt
Cc1ccc2nc(N3C(=O)C(O)=C(C(=O)c4cc5ccccc5o4)C3c3cccs3)sc2c1 (stereo not drawn) | 8 | -124 | 1 | nt | nt | 7 | nt | nt

Compound activity deposited in PubChem BioAssay by several laboratories.
